Results taken from ChEMBL document CHEMBL1240415, “Design, synthesis and antimicrobial activities of some new quinoline derivatives carrying 1,2,3-triazole moiety” (2010).
≈ marks a conversion by molar mass, not a printed value.

Assays:
Assay type in all cases: functional
Streptococcus pyogenes = assay: Antibacterial activity against Streptococcus pyogenes after 3 to 4 days by serial plate dilution method; settings: for MIC: Streptococcus pyogenes
In short: (§1)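 Serial dilutions in Mueller-Hinton broth in tubes, pH adjusted to 5.0 with phosphate buffer. Inoculated with a standardized bacterial suspension and incubated 16–18 h at 37 °C. MIC is the lowest concentration with no visible growth, tested over 6.25–100 µg/mL. Zones come from an agar well diffusion assay: compounds in DMSO are added to wells in seeded agar, DMSO control, triplicate plates, 37 °C for 3–4 days, inhibition zone diameter in mm.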

Aspergillus fumigatus = assay: Antifungal activity against Aspergillus fumigatus NCIM 902 after 3 to 4 days by serial plate dilution method; settings: for MIC: Aspergillus fumigatus, NCIM 902
In short: (§2)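 Sabouraud agar made from peptone, glucose and agar in water, pH 5.7. Fungal spores suspended in normal saline and used to lawn the plates, which were dried 1 h at 37 °C. Wells punched and compounds added in DMSO, with a DMSO solvent control. Triplicate plates held at 37 °C for 3–4 days. Read-out is inhibition zone diameter.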

Aspergillus flavus = assay: Antifungal activity against Aspergillus flavus NCIM 524 after 3 to 4 days by serial plate dilution method; settings: for MIC: Aspergillus flavus, NCIM 524; in short: as §2
Candida albicans = assay: Antifungal activity against Candida albicans after 3 to 4 days by serial plate dilution method; settings: for MIC: Candida albicans; in short: as §2
Klebsiella pneumoniae = assay: Antibacterial activity against recultured Klebsiella pneumoniae after 3 to 4 days by serial plate dilution method; settings: for MIC: Klebsiella pneumoniae; in short: as §1
Staphylococcus aureus = assay: Antibacterial activity against Staphylococcus aureus ATTC 25923 after 3 to 4 days by serial plate dilution method; settings: for MIC: Staphylococcus aureus, ATTC 25923; in short: as §1
Talaromyces marneffei = assay: Antifungal activity against recultured Penicillium marneffei after 3 to 4 days by serial plate dilution method; settings: for MIC: Talaromyces marneffei; in short: as §2
[1] = system: Trichophyton mentagrophytes; assay: Antifungal activity against recultured Trichophyton mentagrophytes after 3 to 4 days by serial plate dilution method; settings: for MIC: Trichophyton mentagrophytes; in short: as §2
Escherichia coli = assay: Antibacterial activity against Escherichia coli ATTC 25922 after 3 to 4 days by serial plate dilution method; settings: for MIC: Escherichia coli, ATTC 25922; in short: as §1
Pseudomonas aeruginosa = assay: Antibacterial activity against Pseudomonas aeruginosa ATCC 27853 after 3 to 4 days by serial plate dilution method; settings: for MIC: Pseudomonas aeruginosa, ATCC 27853; in short: as §1

| SMILES | diameter of the inhibition zone (DIZ) (Streptococcus pyogenes) [mm] | MIC (Streptococcus pyogenes) [µg/mL] | diameter of the inhibition zone (DIZ) (Aspergillus fumigatus) [mm] | MIC (Aspergillus fumigatus) [µg/mL] | diameter of the inhibition zone (DIZ) (Aspergillus flavus) [mm] | MIC (Aspergillus flavus) [µg/mL] | diameter of the inhibition zone (DIZ) (Candida albicans) [mm] | MIC (Candida albicans) [µg/mL] | diameter of the inhibition zone (DIZ) (Klebsiella pneumoniae) [mm] | MIC (Klebsiella pneumoniae) [µg/mL] | diameter of the inhibition zone (DIZ) (Staphylococcus aureus) [mm] | MIC (Staphylococcus aureus) [µg/mL] | diameter of the inhibition zone (DIZ) (Talaromyces marneffei) [mm] | MIC (Talaromyces marneffei) [µg/mL] | diameter of the inhibition zone (DIZ) [1] [mm] | MIC [1] [µg/mL] | diameter of the inhibition zone (DIZ) (Escherichia coli) [mm] | MIC (Escherichia coli) [µg/mL] | diameter of the inhibition zone (DIZ) (Pseudomonas aeruginosa) [mm] | MIC (Pseudomonas aeruginosa) [µg/mL] |
| --- | --- | --- | --- | --- | --- | --- | --- | --- | --- | --- | --- | --- | --- | --- | --- | --- | --- | --- | --- | --- |
| COc1ccc2nc(C)cc(-n3cc(CN4CCOCC4)nn3)c2c1 | 16 | 6.25 (≈ 18.4 µM) | 18 | 6.25 (≈ 18.4 µM) | 16 | 6.25 (≈ 18.4 µM) | 14 | 6.25 (≈ 18.4 µM) | 14 | 6.25 (≈ 18.4 µM) | 16 | 6.25 (≈ 18.4 µM) | 12 | 6.25 (≈ 18.4 µM) | 12 | 6.25 (≈ 18.4 µM) | 16 | 6.25 (≈ 18.4 µM) | 14 | 6.25 (≈ 18.4 µM) |
| COc1ccc2nc(C)cc(-n3cc(CN(C)C4CCCCC4)nn3)c2c1 | <10 | 50 (≈ 137 µM) | <10 | 50 (≈ 137 µM) | <10 | 50 (≈ 137 µM) | <10 | 50 (≈ 137 µM) | <10 | 50 (≈ 137 µM) | <10 | 50 (≈ 137 µM) | <10 | 50 (≈ 137 µM) | <10 | 50 (≈ 137 µM) | <10 | 50 (≈ 137 µM) | <10 | 50 (≈ 137 µM) |
| COc1ccc2nc(C)cc(-n3cc(CN4CCN(c5ccccc5)CC4)nn3)c2c1 | 10 | 12.5 (≈ 30.2 µM) | 16 | 6.25 (≈ 15.1 µM) | 14 | 6.25 (≈ 15.1 µM) | 12 | 6.25 (≈ 15.1 µM) | 12 | 12.5 (≈ 30.2 µM) | 10 | 6.25 (≈ 15.1 µM) | 16 | 6.25 (≈ 15.1 µM) | 16 | 6.25 (≈ 15.1 µM) | 12 | 12.5 (≈ 30.2 µM) | 12 | 12.5 (≈ 30.2 µM) |
| COc1ccc2nc(C)cc(-n3cc(CN4CCC(N5CCOCC5)CC4)nn3)c2c1 | 12 | 12.5 (≈ 29.6 µM) | <10 | 50 (≈ 118 µM) | 11 | 12.5 (≈ 29.6 µM) | <10 | 50 (≈ 118 µM) | 11 | 12.5 (≈ 29.6 µM) | 10 | 12.5 (≈ 29.6 µM) | <10 | 50 (≈ 118 µM) | <10 | 50 (≈ 118 µM) | 11 | 12.5 (≈ 29.6 µM) | 10 | 12.5 (≈ 29.6 µM) |
| COc1ccc2nc(C)cc(-n3cc(CN4CCN(C(C)C)CC4)nn3)c2c1 | 16 | 6.25 (≈ 16.4 µM) | 18 | 6.25 (≈ 16.4 µM) | 16 | 6.25 (≈ 16.4 µM) | 14 | 6.25 (≈ 16.4 µM) | 16 | 6.25 (≈ 16.4 µM) | 18 | 6.25 (≈ 16.4 µM) | 14 | 6.25 (≈ 16.4 µM) | 16 | 6.25 (≈ 16.4 µM) | 20 | 6.25 (≈ 16.4 µM) | 14 | 6.25 (≈ 16.4 µM) |
| CCC(C)NCc1cn(-c2cc(C)nc3ccc(OC)cc23)nn1 (configuration not stated) | 12 | 12.5 (≈ 38.4 µM) | <10 | 25 (≈ 76.8 µM) | 11 | 12.5 (≈ 38.4 µM) | 11 | 12.5 (≈ 38.4 µM) | 11 | 12.5 (≈ 38.4 µM) | 10 | 12.5 (≈ 38.4 µM) | 10 | 12.5 (≈ 38.4 µM) | <10 | 25 (≈ 76.8 µM) | 14 | 6.25 (≈ 19.2 µM) | 10 | 12.5 (≈ 38.4 µM) |
| Cc1cc(C2CCCCC2)n(O)c(=O)c1.NCCO [CICLOPIROX OLAMINE] | – | – | 25 | 6.25 | 25 | 3.12 | 20 | 6.25 | – | – | – | – | 20 | 6.25 | 27 | 3.12 | – | – | – | – |
| O=C(O)c1cn(C2CC2)c2cc(N3CCNCC3)c(F)cc2c1=O [CIPROFLOXACIN] | 25 | 6.25 (≈ 18.9 µM) | – | – | – | – | – | – | 23 | 6.25 (≈ 18.9 µM) | 22 | – | – | – | – | – | 30 | – | 16 | – |
